Reference: ChEMBL document CHEMBL1629527, “In vitro antifungal activities of bis(alkylpyridinium)alkane compounds against pathogenic yeasts and molds” (Antimicrob Agents Chemother, 2010)

Key:
Assay type in all cases: functional
Cryptococcus neoformans [1] = assay: Antifungal activity against Cryptococcus neoformans after 24 to 72 hrs by broth microdilution method
In short: (§1)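 Broth microdilution MIC per CLSI M27-A3 (yeasts) or M38-A2 (molds). RPMI 1640 with L-glutamine, without bicarbonate, buffered to pH 7.0 with 0.165 M MOPS. Final test range for the compounds was 0.175–87.5 μM. Incubation at 35°C with visual reading at 24–72 h. MIC was the lowest concentration giving 100% inhibition versus the growth control (azoles 50% or 100%, by organism). Each isolate was run in duplicate in two independent experiments.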

Nakaseomyces glabratus [2] = assay: Antifungal activity against Candida glabrata after 48 to 72 hrs; conditions: for MFC: Nakaseomyces glabratus
In short: (§2)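 MFC: after the MIC read, 30-μl aliquots from each well without visible growth were plated onto Sabouraud dextrose agar and incubated at 35°C. Reading was at 48–72 h for yeasts and up to 7 days for molds. MFC was the lowest concentration with no colonies.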

Pichia kudriavzevii [3] = assay: Antifungal activity against Candida krusei after 48 to 72 hrs; conditions: for MFC: Pichia kudriavzevii; in short: as §2
Cryptococcus neoformans [4] = assay: Antifungal activity against Cryptococcus neoformans after 48 to 72 hrs; conditions: for MFC: Cryptococcus neoformans; in short: as §2
Candida albicans [5] = assay: Antifungal activity against Candida albicans after 24 to 72 hrs by broth microdilution method
In short: (§3)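 CLSI M27-A3 broth microdilution for yeasts in RPMI 1640 with L-glutamine and no bicarbonate, buffered with 0.165 M MOPS to pH 7.0. Compounds were dissolved in water and tested at 0.175–87.5 μM final, 35°C. MIC was read visually at 24–72 h as 100% inhibition versus growth control. For MFC, 30 μl from clear wells went onto SDA at 35°C for 48–72 h, reading the lowest concentration without colonies. Duplicates, two independent runs.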

Candida tropicalis [6] = assay: Antifungal activity against Candida tropicalis after 24 to 72 hrs by broth microdilution method; in short: as §1
Nakaseomyces glabratus [7] = assay: Antifungal activity against Candida glabrata after 24 to 72 hrs by broth microdilution method; in short: as §1
Aspergillus fumigatus [8] = assay: Antifungal activity against Aspergillus fumigatus ATCC 204305 after 48 to 72 hrs
In short: (§4)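 CLSI M38-A2 broth microdilution for molds in RPMI 1640 with L-glutamine and no bicarbonate, buffered with 0.165 M MOPS to pH 7.0. Compounds were dissolved in water and tested at 0.175–87.5 μM final, 35°C, up to 7 days. MIC was read visually as 100% inhibition versus growth control. For MFC, clear wells were plated on SDA and the lowest concentration with no colonies taken. Each isolate was run in duplicate, two independent experiments.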

Aspergillus fumigatus [9] = assay: Antifungal activity against Aspergillus fumigatus 05-203114 after 48 to 72 hrs; in short: as §4
[10] = tested on: Cunninghamella bertholletiae; assay: Antifungal activity against Cunninghamella bertholletiae 99-12187 after 48 to 72 hrs; conditions: in the assay text read “for up to 7 days” for “after 48 to 72 hrs”; in short: as §2
Candida parapsilosis [11] = assay: Antifungal activity against Candida parapsilosis 04-202398 after 48 to 72 hrs; conditions: Lodderomyces parapsilosis; in short: as §3
Lomentospora prolificans [12] = assay: Antifungal activity against Scedosporium prolificans 05-203060 after 24 to 72 hrs by broth microdilution method
In short: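 Mold isolates subcultured on potato dextrose agar, then tested by CLSI M38-A2 broth microdilution in RPMI 1640 (L-glutamine, no bicarbonate) buffered to pH 7.0 with 0.165 M MOPS. Compounds were dissolved in water and tested at a final 0.175–87.5 μM. Plates were incubated at 35°C. MIC was read visually as the lowest concentration giving 100% inhibition versus the growth control. Each isolate was run in duplicate in two independent experiments.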

Cryptococcus neoformans [13] = assay: Antifungal activity against Cryptococcus neoformans 05-202523 after 24 to 72 hrs by broth microdilution method; in short: as §1
Candida albicans [14] = assay: Antifungal activity against Candida albicans ATCC 90028 after 24 to 72 hrs by broth microdilution method; in short: as §1
Candida tropicalis [15] = assay: Antifungal activity against Candida tropicalis 04-202361 after 48 to 72 hrs; in short: as §3
Candida albicans [16] = assay: Antifungal activity against Candida albicans ATCC 90028 after 48 to 72 hrs; in short: as §2
Candida albicans [17] = assay: Antifungal activity against Candida albicans ATCC 10231 after 48 to 72 hrs; in short: as §2
Pichia kudriavzevii [18] = assay: Antifungal activity against Candida krusei ATCC 6258 after 48 to 72 hrs; in short: as §2
Candida parapsilosis [19] = assay: Antifungal activity against Candida parapsilosis ATCC 22019 after 48 to 72 hrs; conditions: Lodderomyces parapsilosis; in short: as §2
Pichia kudriavzevii [20] = assay: Antifungal activity against Candida krusei ATCC 9258 after 24 to 72 hrs by broth microdilution method; in short: as §1
Nakaseomyces glabratus [21] = assay: Antifungal activity against Candida glabrata 04-202345 after 48 to 72 hrs; in short: as §2
[22] = Antifungal activity against Exophiala jeanselmei 03-200268 after 48 to 72 hrs; in short: as §4
Aspergillus terreus = assay: Antifungal activity against Aspergillus terreus 05-202844 after 48 to 72 hrs; in short: as §2
Lomentospora prolificans [23] = assay: Antifungal activity against Scedosporium prolificans 05-203060 after 48 to 72 hrs; in short: as §4
Pichia kudriavzevii [24] = assay: Antifungal activity against Candida krusei […] after 48 to 72 hrs; in short: as §2
Exophiala spinifera = assay: Antifungal activity against Exophiala spinifera 03-200803 after 48 to 72 hrs; in short: as §4
Aspergillus flavus = assay: Antifungal activity against Aspergillus flavus 05-203758 after 48 to 72 hrs; in short: as §4

| SMILES | MIC (Cryptococcus neoformans [1]) | MIC50 (Cryptococcus neoformans [1]) | MIC90 (Cryptococcus neoformans [1]) | MFC50 (Nakaseomyces glabratus [2]) | MFC90 (Nakaseomyces glabratus [2]) | MFC (Nakaseomyces glabratus [2]) | MFC50 (Pichia kudriavzevii [3]) | MFC90 (Pichia kudriavzevii [3]) | MFC (Pichia kudriavzevii [3]) | MFC50 (Cryptococcus neoformans [4]) | MFC90 (Cryptococcus neoformans [4]) | MFC (Cryptococcus neoformans [4]) | MIC50 (Candida albicans [5]) | MIC90 (Candida albicans [5]) | MIC (Candida tropicalis [6]) | MIC50 (Candida tropicalis [6]) | MIC90 (Candida tropicalis [6]) | MIC (Nakaseomyces glabratus [7]) | MIC50 (Nakaseomyces glabratus [7]) | MIC90 (Nakaseomyces glabratus [7]) | further results |
| --- | --- | --- | --- | --- | --- | --- | --- | --- | --- | --- | --- | --- | --- | --- | --- | --- | --- | --- | --- | --- | --- |
| CCCCCCc1cc[n+](CCCCCCCCCCCC[n+]2ccc(CCCCCC)cc2)cc1.[Cl-].[Cl-] | 1.19 µg/mL | 0.79 µg/mL | 3.11 µg/mL | 1.56 µg/mL | 1.56 µg/mL | 0.39 µg/mL | 1.56 µg/mL | 3.11 µg/mL | 0.79 µg/mL | 0.79 µg/mL | 12.45 µg/mL | 0.79 µg/mL | 1.56 µg/mL | 1.56 µg/mL | 1.18 µg/mL | 1.56 µg/mL | 1.56 µg/mL | 0.739 µg/mL | 0.79 µg/mL | 0.79 µg/mL | MIC (Candida albicans [5]): 1.56 µg/mL; MFC (Aspergillus fumigatus [8]): 50.7 µg/mL; MFC (Aspergillus fumigatus [9]): 50.7 µg/mL; MFC [10]: 25.3 µg/mL; MFC (Candida parapsilosis [11]): 50.7 µg/mL; MIC (Lomentospora prolificans [12]): 25.3 µg/mL; MIC (Cryptococcus neoformans [13]): 6.3 µg/mL; MIC (Candida albicans [14]): 0.79 µg/mL |
| C=CCCCc1cc[n+](CCCCCCCCCCCC[n+]2ccc(CCCC=C)cc2)cc1.[Cl-].[Cl-] | 3.83 µg/mL | 2.94 µg/mL | 5.87 µg/mL | 1.47 µg/mL | 5.87 µg/mL | 0.75 µg/mL | 5.87 µg/mL | 11.74 µg/mL | 0.75 µg/mL | 5.87 µg/mL | 11.74 µg/mL | 2.94 µg/mL | 1.47 µg/mL | 1.47 µg/mL | 0.746 µg/mL | 0.75 µg/mL | 1.47 µg/mL | 0.975 µg/mL | 1.47 µg/mL | 1.47 µg/mL | MIC (Candida albicans [5]): 1.28 µg/mL; MFC (Candida tropicalis [15]): 5.9 µg/mL; MFC (Candida albicans [16]): 2.96 µg/mL; MFC (Candida albicans [17]): 5.9 µg/mL; MFC (Pichia kudriavzevii [18]): 11.8 µg/mL; MFC (Candida parapsilosis [19]): 2.96 µg/mL; MIC (Lomentospora prolificans [12]): 1.48 µg/mL; MIC (Cryptococcus neoformans [13]): 11.8 µg/mL; MIC (Pichia kudriavzevii [20]): 11.8 µg/mL; MIC (Candida albicans [14]): 1.48 µg/mL; MFC (Nakaseomyces glabratus [21]): 3 µg/mL |
| CCCCCc1cc[n+](CCCCCCCCCCCC[n+]2ccc(CCCCC)cc2)cc1.[Cl-].[Cl-] | 2.41 µg/mL | 1.48 µg/mL | 5.91 µg/mL | 1.48 µg/mL | 1.48 µg/mL | 0.38 µg/mL | 2.96 µg/mL | 5.91 µg/mL | 0.38 µg/mL | 1.48 µg/mL | 47 µg/mL | 1.48 µg/mL | 1.48 µg/mL | 1.48 µg/mL | 0.702 µg/mL | 0.75 µg/mL | 0.75 µg/mL | 0.701 µg/mL | 0.75 µg/mL | 0.75 µg/mL | MFC [22]: 2.96 µg/mL; MFC (Aspergillus terreus): 11.8 µg/mL; MFC (Lomentospora prolificans [23]): 2.96 µg/mL; MFC (Pichia kudriavzevii [18]): 11.8 µg/mL; MFC (Pichia kudriavzevii [24]): 11.8 µg/mL; MFC (Candida parapsilosis [19]): 1.48 µg/mL; MIC (Lomentospora prolificans [12]): 1.48 µg/mL; MIC (Cryptococcus neoformans [13]): 47.3 µg/mL; MIC (Pichia kudriavzevii [20]): 5.9 µg/mL; MIC (Candida albicans [14]): 1.48 µg/mL |
| CCCCCc1cc[n+](CCCCCCCCCCCC[n+]2ccc(CCCCC)c(C)c2)cc1C.[Cl-].[Cl-] | 1.28 µg/mL | 0.79 µg/mL | 3.11 µg/mL | 0.79 µg/mL | 1.56 µg/mL | 0.39 µg/mL | 6.22 µg/mL | 6.22 µg/mL | 0.79 µg/mL | 0.79 µg/mL | 12.45 µg/mL | 0.79 µg/mL | 1.56 µg/mL | 1.56 µg/mL | 0.79 µg/mL | 0.79 µg/mL | 0.79 µg/mL | 0.642 µg/mL | 0.79 µg/mL | 0.79 µg/mL | MFC (Exophiala spinifera): 1.58 µg/mL; MIC (Candida albicans [5]): 1.36 µg/mL; MFC (Candida tropicalis [15]): 1.58 µg/mL; MFC (Aspergillus fumigatus [8]): 50.7 µg/mL; MFC (Aspergillus flavus): 50.7 µg/mL; MFC (Lomentospora prolificans [23]): 6.83 µg/mL; MFC (Candida parapsilosis [11]): 50.7 µg/mL; MIC (Lomentospora prolificans [12]): 1.58 µg/mL; MIC (Cryptococcus neoformans [13]): 12.7 µg/mL; MIC (Candida albicans [14]): 1.58 µg/mL; MFC (Nakaseomyces glabratus [21]): 3.2 µg/mL |
